Measured values taken from ChEMBL document CHEMBL3603766, “Structure-activity studies of Wnt/β-catenin inhibition in the Niclosamide chemotype: Identification of derivatives with improved drug exposure” (Bioorg Med Chem, 2015).
Activity calls are given as the source filed them. The calls are words filed in the database; no cut-off is given here.

Key:
[1] = Half life in Sprague-Dawley rat at 2 mg/kg, iv; type: ADME, organism-based; details: in vivo
[2] = Oral bioavailability in Sprague-Dawley rat at 5 mg/kg; type: ADME, organism-based; details: in vivo
HEK293 = assay: Inhibition of Wnt/beta-catenin in HEK293 cells assessed as inhibition of Wnt3A-stimulated TOPFlash activity after 8 hrs; type: cell-based; details: Homo sapiens, HEK293, 8 h
Outline: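 HEK293 cells stably carrying p8xTOPFlash and Renilla pRL-TK, seeded at 100% confluency. Cells given Wnt-3A conditioned medium (from L Wnt-3A cells) containing compound (0.04–10 μM) or DMSO for 8 h. Lysed and read by dual luciferase, firefly normalized to Renilla, Wnt3A+DMSO = 100%. IC50 fit, mean ± SEM, n ≥ 2.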

HCT-116 [3] = assay: Cytotoxicity against human HCT116 cells assessed as growth inhibition after 72 hrs by MTS assay; type: functional, cell-based; details: HCT-116, 72 h
Outline: (§1)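 HCT116 colon cancer cells seeded at 5000 cells/well, exposed to compound at 0.04–10 μM for 72 h, then read by colorimetric MTS. Viability normalized to DMSO set at 100%. IC50 from curve fit, mean ± SEM, n = 3.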

[4] = Volume of distribution at steady state in Sprague-Dawley rat at 2 mg/kg, iv; type: ADME, organism-based; details: in vivo
U2OS = assay: Inhibition of Wnt/beta-catenin in human U2OS cells assessed as internalization of frizzled-GFP at 12.5 uM after 6 hrs by confocal microscopic analysis; type: cell-based
Outline: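 U2OS cells stably expressing Frizzled1-GFP, plated 24 h, then exposed to 12.5 μM compound or DMSO for 6 h at 37 °C. Fixed with 4% paraformaldehyde and imaged by confocal microscopy (488 nm excitation). Punctate scored blind twice on a 0–5 scale against DMSO control.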

[5] = Total clearance in Sprague-Dawley rat at 2 mg/kg, iv; type: ADME, organism-based; details: in vivo
Plasma [6] = assay: Drug uptake in plasma of CD1 mouse at 200 mg/kg, po by LC/MS-MS analysis; type: ADME, organism-based; details: in vivo
Outline: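 CD1 mice gavaged at 200 mg/kg with a solution (20 mg/ml) in 90% PEG 300 / 10% 1-methyl-2-pyrrolidinone. Blood sampled predose and at 0.25, 0.5, 1, 2, 4, 8 h. Plasma analyzed by LC/MS–MS, including for a potential active metabolite.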

[7] = Lipophilicity, log P of the compound at pH <=4; type: physicochemical; details: octanol/water
Plasma [8] = assay: Drug level in CD1 mouse plasma treated with DK-520 at 200 mg/kg, po measured for 24 hrs by LC/MS-MS analysis; type: ADME, organism-based; details: in vivo
Outline: (§2)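 CD1 mice given prodrug orally as a solution in corn oil (20 mg/ml) at 200 mg/kg. Niclosamide in plasma quantified by LC/MS–MS, reported as ng/mL, mean ± SEM.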

[9] = Cytotoxicity against human breast cancer cells assessed as growth inhibition after 72 hrs by Cell Titer Glo Assay; type: functional, cell-based; details: Cancer cell lines, pooled result: one value given for 7 cell lines, strains, targets or settings
[10] = Distribution coefficient, log D of the compound at pH 7; type: physicochemical; details: octanol/water
HCT-116 [11] = assay: Cytotoxicity against human HCT116 cells assessed as growth inhibition up to 10 uM after 72 hrs by MTS assay; type: functional, cell-based; outline: as §1
Mus musculus [12] = assay: AUClast in CD1 mouse assessed as niclosamide at 200 mg/kg, po; type: ADME, organism-based; set-up: dose 200 mg/kg, route oral, time 0 - last; details: in vivo; outline: as §2
Mus musculus [13] = assay: Toxicity in NOD/SCID mouse assessed as change in body weight at 200 mg/kg, po administered 6 days a week for 3 weeks; type: organism-based; details: in vivo
Outline: (§3)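 NOD/SCID mice dosed orally with 200 mg/kg in corn oil, or corn oil vehicle, 6 days a week for 3 weeks. Observed throughout for side effects and behavior. Body weight taken on the first dosing day (week 0) and on the day after the last dose (week 3).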

Mus musculus [14] = assay: Tlast in CD1 mouse assessed as niclosamide at 200 mg/kg, po; type: ADME, organism-based; details: in vivo; outline: as §2
Mus musculus [15] = assay: Half life in CD1 mouse assessed as niclosamide at 200 mg/kg, po measured for 24 to 48 hrs; type: ADME, organism-based; details: in vivo; outline: as §2
Mus musculus [16] = assay: Tmax in CD1 mouse assessed as niclosamide at 200 mg/kg, po; type: ADME, organism-based; details: in vivo; outline: as §2
Mus musculus [17] = assay: Toxicity in NOD/SCID mouse assessed as change in behavior at 200 mg/kg, po administered 6 days a week for 3 weeks; type: organism-based; details: in vivo; outline: as §3
Plasma [18] = assay: Drug metabolism in CD1 mouse plasma assessed as niclosamide production at 200 mg/kg, po measured for 24 hrs by LC/MS-MS analysis; type: ADME, organism-based; details: in vivo; outline: as §2
Mus musculus [19] = assay: Half life in CD1 mouse assessed as niclosamide at 200 mg/kg, po measured for 45 to 240 mins; type: ADME, organism-based; details: in vivo; outline: as §2
Mus musculus [20] = assay: Clast in CD1 mouse assessed as niclosamide at 200 mg/kg, po; type: ADME, organism-based; details: in vivo; outline: as §2
Mus musculus [21] = assay: Cmax in CD1 mouse assessed as niclosamide at 200 mg/kg, po; type: ADME, organism-based; set-up: dose 200 mg/kg, route oral; details: in vivo; outline: as §2

| SMILES | IC50 (HEK293) [nM] | inhibition (U2OS) | also measured |
| --- | --- | --- | --- |
| O=C(Nc1ccc(Cl)cc1Cl)c1cc(Cl)ccc1O | 420 | Active | half-life [1]: 156 min; bioavailability [2]: 12%; IC50 (HCT-116 [3]): 1180 nM; Vd [4]: 0.3 L/kg; clearance [5]: 27 mL/min/kg |
| O=c1oc2ccc(Cl)cc2c(=O)n1-c1ccc([N+](=O)[O-])cc1Cl | 370 | – | – |
| O=C(Nc1cc(Cl)cc(Cl)c1)c1cc(Cl)ccc1O | 700 | Active | – |
| O=C(Nc1ccccc1)c1cc(Cl)ccc1O | 11800 | inactive | – |
| O=C(Nc1ccc(F)cc1F)c1cc(Cl)ccc1O | 4020 | inactive | – |
| O=C(NCc1ccc(C(F)(F)F)cc1)c1cc(Cl)ccc1O | 15100 | inactive | – |
| O=S(=O)(Nc1ccc(C(F)(F)F)cc1Cl)c1cc(Cl)ccc1O | 2570 | inactive | – |
| O=C(c1ccccc1)c1ccc(NC(=O)c2cc(Cl)ccc2O)cc1 | 15000 | inactive | – |
| NC(=O)c1ccc(NC(=O)c2cc(Cl)ccc2O)cc1 | > 12000 | inactive | – |
| O=C(Nc1ccc([N+](=O)[O-])cc1Cl)c1cc(Cl)ccc1O [NICLOSAMIDE] | 340 | Active | bioavailability [2]: 10%; Drug uptake (Plasma [6]): Active; logP [7]: 5.95; Drug metabolism (Plasma [8]): metabolite_detected; IC50 (HCT-116 [3]): 450 nM; IC50 [9]: 130 nM; Vd [4]: 0.9 L/kg; logD [10]: 4.48; clearance [5]: 20 mL/min/kg |
| O=C(Nc1ccc(C(F)(F)F)cc1)c1cc(Cl)ccc1O | 290 | Active | IC50 (HCT-116 [3]): 670 nM |
| O=C(Nc1ccc(F)c(Cl)c1)c1cc(Cl)ccc1O | 1210 | Active | – |
| O=C(Nc1c(F)cccc1F)c1cc(Cl)ccc1O | > 12000 | – | – |
| CN(C(=O)c1cc(Cl)ccc1O)c1ccc(C(F)(F)F)cc1 | > 12000 | inactive | – |
| O=c1oc2ccc(Cl)cc2c(=O)n1-c1ccc(C(F)(F)F)cc1 | 320 | Active | – |
| O=c1oc2ccc(Cl)cc2c(=O)n1-c1ccc(C(F)(F)F)cc1Cl | 330 | Active | Drug uptake (Plasma [6]): Active; IC50 (HCT-116 [3]): 550 nM |
| O=C(Nc1c(Cl)cccc1Cl)c1cc(Cl)ccc1O | > 12000 | inactive | growth inhibition (GI) (HCT-116 [11]): inactive |
| O=C(Nc1ccc(Cl)c(Cl)c1)c1cc(Cl)ccc1O | 730 | Active | – |

| SMILES | IC50 (HEK293) [nM] | inhibition (U2OS) | also measured |
| --- | --- | --- | --- |
| O=C(Nc1ccc(F)cc1Cl)c1cc(Cl)ccc1O | 1410 | Active | – |
| O=C(Nc1cccc(Cl)c1)c1cc(Cl)ccc1O | 1650 | Active | – |
| O=C(Nc1ccc([N+](=O)[O-])cc1)c1cc(Cl)ccc1O | 990 | Active | – |
| CC(=O)c1ccc(NC(=O)c2cc(Cl)ccc2O)cc1 | 6420 | inactive | – |
| O=C(Nc1ccc(C(F)(F)F)cc1F)c1cc(Cl)ccc1O | 550 | Active | – |
| CCOC(=O)Oc1ccc(Cl)cc1C(=O)Nc1ccc(C(F)(F)F)cc1Cl | 340 | Active | IC50 (HCT-116 [3]): 510 nM |
| O=C(Nc1ccc(F)cc1)c1cc(Cl)ccc1O | 3840 | inactive | – |
| CCCCCCCC(=O)Oc1ccc(Cl)cc1C(=O)Nc1ccc([N+](=O)[O-])cc1Cl | 230 | Active | AUClast (Mus musculus [12]): 22.4 µg·h/mL; Activity (Mus musculus [13]): Non-toxic; Tlast (Mus musculus [14]): 72 h; t1/2 (Mus musculus [15]): 12.2 h; IC50 (HCT-116 [3]): 610 nM; Tmax (Mus musculus [16]): 45 min; Activity (Mus musculus [17]): Non-toxic; Drug metabolism (Plasma [18]): metabolite_detected; t1/2 (Mus musculus [19]): 41.4 min; Clast (Mus musculus [20]): 0.049 µg/mL; Cmax (Mus musculus [21]): 6.1 µg/mL |
| O=C(Nc1ccc(C(F)(F)F)cc1Cl)c1cc(Cl)ccc1O | 560 | Active | half-life [1]: 222 min; bioavailability [2]: 15%; IC50 (HCT-116 [3]): 540 nM; Vd [4]: 1.1 L/kg; clearance [5]: 39 mL/min/kg |
| O=C(Nc1ccccc1Cl)c1cc(Cl)ccc1O | 3050 | inactive | – |
| CC(=O)Oc1ccc(Cl)cc1C(=O)Nc1ccc(C(F)(F)F)cc1Cl | 320 | Active | – |
| O=C(NC(=O)c1cc(Cl)ccc1O)c1ccc(C(F)(F)F)cc1 | > 12000 | inactive | – |
| O=C(Nc1ccccc1)c1ccc(NC(=O)c2cc(Cl)ccc2O)cc1 | 32900 | inactive | – |
| CS(=O)(=O)c1ccc(NC(=O)c2cc(Cl)ccc2O)c(Cl)c1 | 7660 | inactive | – |
| O=C(Nc1cc(Cl)ccc1Cl)c1cc(Cl)ccc1O | 750 | Active | – |
| O=C(Nc1cc(Cl)ccc1O)c1ccc([N+](=O)[O-])cc1 | > 12000 | – | – |
| O=C(Nc1cccc(C(F)(F)F)c1)c1cc(Cl)ccc1O | 890 | Active | – |
| O=C(Nc1ccc(Cl)cc1)c1cc(Cl)ccc1O | 1300 | Active | – |
